According to ChEMBL document CHEMBL1151453, “Subinhibitory concentrations of azithromycin decrease nontypeable Haemophilus influenzae biofilm formation and Diminish established biofilms” (2008):
≈ marks a conversion by molar mass, not a printed value. Calls of active or inactive are those of the source. The calls are words filed in the database; no cut-off is given here.

Experiments:
Haemophilus influenzae [1] = assay: Antimicrobial activity against nontypeable Haemophilus influenzae isolate 2019 expressing GFP isolated from patient with COPD assessed as inhibition biofilm formation at 0.25 ug/mL after 2 days; assay type: functional, organism-based
In short: (§1)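 Flow cell: GFPmut3-expressing strain 2019 (kanamycin selection before inoculation) grown under a glass coverslip at 37°C. Medium was 1% BHI with NAD and hemin (1% final) in 150 mM NaCl, flowing at 0.08 ml/min, with or without antibiotic. Established-biofilm arm: no drug days 0–2, then drug days 2–4. Confocal imaging; biomass and maximal thickness by COMSTAT; n = 3.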

Haemophilus influenzae [2] = assay: Antimicrobial activity against nontypeable Haemophilus influenzae isolate 2019 expressing GFP isolated from patient with COPD assessed as maximal doubling time at 0.125 ug/mL using flow cell culture after 24 hrs; assay type: functional
In short: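 Growth curves: overnight strain 2019 culture, 1 ml diluted into 24 ml supplemented BHI (starting OD600 <0.050), antibiotic 0.03–2 μg/ml. Shaken at 37°C, OD600 read hourly. Maximal doubling time taken from the curves. Also repeated in flow-cell medium (1% supplemented BHI in 150 mM NaCl).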

Haemophilus influenzae [3] = assay: Antimicrobial activity against nontypeable Haemophilus influenzae isolate 2019 expressing GFP isolated from patient with COPD assessed as growth inhibition at 0.125 ug/mL […]; assay type: functional, organism-based
Haemophilus influenzae [4] = assay: Antimicrobial activity against nontypeable Haemophilus influenzae isolate 2019 expressing GFP isolated from patient with COPD by broth microdilution method; assay type: functional
In short: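 MIC for strain 2019 carrying pRSM2211, by CLSI broth microdilution, done in a clinical microbiology laboratory.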

Haemophilus influenzae [5] = assay: Antimicrobial activity against nontypeable Haemophilus influenzae isolate 2019 expressing GFP isolated from patient with COPD assessed as decrease biofilm formation at 0.125 ug/mL after 2 days using flow cell culture relative to control; assay type: functional, organism-based
In short: (§2)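 Flow cell: GFPmut3-expressing strain 2019 (pRSM2211, kanamycin selection before inoculation) attached under a glass coverslip. Medium: 1% BHI with NAD and hemin ([…]) in 150 mM NaCl, 0.08 ml/min flow, 37°C. Antibiotic at 0.125 μg/ml, either from inoculation or added after 2 days. Confocal imaging; biomass and maximal thickness by COMSTAT (n = 3).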

Haemophilus influenzae [6] = assay: Antimicrobial activity against nontypeable Haemophilus influenzae isolate 2019 expressing GFP isolated from patient with COPD assessed as decrease biomass of biofilm at 0.125 ug/mL after 2 days using flow cell culture relative to control; assay type: functional, organism-based; in short: as §2
Haemophilus influenzae [7] = assay: Antimicrobial activity against nontypeable Haemophilus influenzae isolate 2019 expressing GFP isolated from patient with COPD assessed as decrease maximal thickness of biofilm at 0.125 ug/mL after 2 days using flow cell culture relative to control; assay type: functional, organism-based; in short: as §2
Haemophilus influenzae [8] = assay: Antimicrobial activity against nontypeable Haemophilus influenzae isolate 2019 expressing GFP isolated from patient with COPD assessed as decrease in biomass of biofilm in 2 days established biofilm at 0.125 ug/mL after 4 days using flow cell culture; assay type: functional, organism-based; in short: as §2
Haemophilus influenzae [9] = assay: Antimicrobial activity against nontypeable Haemophilus influenzae isolate 2019 expressing GFP isolated from patient with COPD assessed as decrease in maximum thickness of biofilm in 2 days established biofilm at 0.125 ug/mL after 4 days using flow cell culture; assay type: functional, organism-based; in short: as §2
Haemophilus influenzae [10] = assay: Antimicrobial activity against nontypeable Haemophilus influenzae isolate 2019 expressing GFP isolated from patient with COPD assessed as decrease in biomass of biofilm at 0.125 ug/mL incubated for 2 days measured after day 4 using flow cell culture; assay type: functional, organism-based; in short: as §2
Haemophilus influenzae [11] = assay: Antimicrobial activity against nontypeable Haemophilus influenzae isolate 2019 expressing GFP isolated from patient with COPD assessed as decrease in maximal thickness of biofilm at 0.125 ug/mL incubated for 2 days measured after days 4 using flow cell culture; assay type: functional, organism-based; in short: as §2
Haemophilus influenzae [12] = assay: Antimicrobial activity against nontypeable Haemophilus influenzae isolate 2019 expressing GFP isolated from patient with COPD assessed as decrease in biofilm formation at 0.125 ug/mL treated for 4 days measured on day 2 to 4 using flow cell culture; assay type: functional, organism-based; in short: as §2
Haemophilus influenzae [13] = assay: Antimicrobial activity against nontypeable Haemophilus influenzae isolate 2019 expressing GFP isolated from patient with COPD assessed as decrease in established biofilm formation at 0.125 ug/mL treated for 4 days measured on day 2 to 4 using flow cell culture; assay type: functional, organism-based; in short: as §2
Haemophilus influenzae [14] = assay: Antimicrobial activity against azithromycin-resistant nontypeable Haemophilus influenzae isolate S34 assessed as inhibition of biofilm formation at >64 ug/mL; assay type: functional, organism-based
In short: (§3)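 Static-culture biofilm: mid-log-phase bacteria in BHI broth with 10 μg/ml hemin and 10 μg/ml NAD, azithromycin 0.06 to 64 μg/ml, flat-bottom polystyrene 96-well plates, 37°C. Planktonic growth read hourly as A490 over the first 7 h. Biomass at the air-liquid interface stained with crystal violet at 24 h, same wells. Representative data, n = 3.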

Haemophilus influenzae [15] = assay: Antimicrobial activity against azithromycin-resistant nontypeable Haemophilus influenzae isolate S43 assessed as inhibition of biofilm formation at >64 ug/mL; assay type: functional, organism-based; in short: as §3
Haemophilus influenzae [16] = assay: Antimicrobial activity against azithromycin-resistant nontypeable Haemophilus influenzae isolate S44 assessed as inhibition of biofilm formation at >64 ug/mL; assay type: functional, organism-based; in short: as §3
Haemophilus influenzae [17] = assay: Antimicrobial activity against azithromycin-resistant nontypeable Haemophilus influenzae isolate S61 assessed as inhibition of biofilm formation at >64 ug/mL; assay type: functional, organism-based; in short: as §3
Haemophilus influenzae [18] = assay: Antimicrobial activity against nontypeable Haemophilus influenzae isolate 2019 expressing GFP isolated from patient with COPD assessed as inhibition of biofilm formation at 0.25 ug/ml after 7 hrs using crystal violet; assay type: functional, organism-based
Haemophilus influenzae [19] = assay: Antimicrobial activity against azithromycin-resistant nontypeable Haemophilus influenzae isolate S52 assessed as inhibition of biofilm formation at 8 ug/mL after 7 hrs using crystal violet; assay type: functional, organism-based
Haemophilus influenzae [20] = assay: Antimicrobial activity against azithromycin-resistant nontypeable Haemophilus influenzae isolate S53 assessed as inhibition of biofilm formation at 16 ug/mL after 7 hrs using crystal violet; assay type: functional, organism-based
Haemophilus influenzae [21] = assay: Antimicrobial activity against azithromycin-resistant nontypeable Haemophilus influenzae isolate S57 assessed as inhibition of biofilm formation at 64 ug/mL after 7 hrs using crystal violet; assay type: functional, organism-based
Haemophilus influenzae [22] = assay: Antimicrobial activity against nontypeable Haemophilus influenzae isolate 2019 expressing GFP isolated from patient with COPD assessed as viability at 0.125 ug/mL after 2 days using flow cell culture; assay type: functional, organism-based
In short: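 Flow-cell biofilms of GFP-expressing strain 2019 grown 2 days with or without 0.125 μg/ml antibiotic, then stained with propidium iodide for 15 min.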

Haemophilus influenzae [23] = assay: Antimicrobial activity against nontypeable Haemophilus influenzae isolate 2019 expressing GFP isolated from patient with COPD assessed as viability at 0.125 ug/mL incubated for 2 days measured on day 4 using flow cell culture; assay type: functional, organism-based
Haemophilus influenzae [24] = assay: Antimicrobial activity against nontypeable Haemophilus influenzae isolate 2019 expressing GFP isolated from patient with COPD assessed as maximal doubling time at 0.25 ug/mL using flow cell culture after 24 hrs; assay type: functional, organism-based
Haemophilus influenzae [25] = assay: Antimicrobial activity against nontypeable Haemophilus influenzae isolate 2019 expressing GFP isolated from patient with COPD assessed as growth inhibition at 0.25 ug/mL using static culture after 24 hrs; assay type: functional, organism-based
Haemophilus influenzae [26] = assay: Antimicrobial activity against nontypeable Haemophilus influenzae isolate 2019 expressing GFP isolated from patient with COPD by […] assay; assay type: functional, organism-based
In short: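 MIC for strain 2019 carrying pRSM2211 determined by CLSI broth microdilution and Etest, performed by a hospital clinical microbiology laboratory.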

Haemophilus influenzae [27] = assay: Antimicrobial activity against nontypeable Haemophilus influenzae isolate 2019 expressing GFP isolated from patient with COPD assessed as decrease in biofilm formation at 8 ug/mL after 2 days; assay type: functional, organism-based; in short: as §1
Haemophilus influenzae [28] = assay: Antimicrobial activity against nontypeable Haemophilus influenzae isolate 2019 expressing GFP isolated from patient with COPD assessed as decrease in biomass of biofilm at 16 ug/mL after 2 days; assay type: functional, organism-based; in short: as §1
Haemophilus influenzae [29] = assay: Antimicrobial activity against nontypeable Haemophilus influenzae isolate 2019 expressing GFP isolated from patient with COPD assessed as decrease in maximal thickness of biofilm at 16 ug/mL after 2 days; assay type: functional, organism-based; in short: as §1
Haemophilus influenzae [30] = assay: Antimicrobial activity against nontypeable Haemophilus influenzae isolate 2019 expressing GFP isolated from patient with COPD assessed as decrease in biomass of biofilm at 0.25 ug/mL after 2 days; assay type: functional, organism-based; in short: as §1
Haemophilus influenzae [31] = assay: Antimicrobial activity against nontypeable Haemophilus influenzae isolate 2019 expressing GFP isolated from patient with COPD assessed as decrease in maximal thickness of biofilm at 0.25 ug/mL after 2 days; assay type: functional, organism-based; in short: as §1
Haemophilus influenzae [32] = assay: Antimicrobial activity against nontypeable Haemophilus influenzae isolate 2019 expressing GFP isolated from patient with COPD assessed as decrease in biomass of biofilm at 0.25 ug/mL after 4 days; assay type: functional, organism-based; in short: as §1
Haemophilus influenzae [33] = assay: Antimicrobial activity against nontypeable Haemophilus influenzae isolate 2019 expressing GFP isolated from patient with COPD assessed as decrease in maximal thickness of biofilm at 0.25 ug/mL after 4 days; assay type: functional, organism-based; in short: as §1
Haemophilus influenzae [34] = assay: Antimicrobial activity against nontypeable Haemophilus influenzae isolate 2019 expressing GFP isolated from patient with COPD assessed as decrease in biomass of 2 days established biofilm measured on day 4 using flow cell culture; assay type: functional, organism-based; in short: as §1

Compound: CC[C@H]1OC(=O)[C@H](C)[C@@H](O[C@H]2C[C@@](C)(OC)[C@@H](O)[C@H](C)O2)[C@H](C)[C@@H](O[C@@H]2O[C@H](C)C[C@H](N(C)C)[C@H]2O)[C@](C)(O)C[C@@H](C)C(=O)[C@H](C)[C@@H](O)[C@]1(C)O
- Activity (Haemophilus influenzae [1]): inactive

Compound: CC[C@H]1OC(=O)[C@H](C)[C@@H](O[C@H]2C[C@@](C)(OC)[C@@H](O)[C@H](C)O2)[C@H](C)[C@@H](O[C@@H]2O[C@H](C)C[C@H](N(C)C)[C@H]2O)[C@](C)(O)C[C@@H](C)CN(C)[C@H](C)[C@@H](O)[C@]1(C)O [AZITHROMYCIN]
- Activity (Haemophilus influenzae [2]): 44 min
- Activity (Haemophilus influenzae [3]): inactive
- MIC (Haemophilus influenzae [4]): 0.5 µg/mL (≈ 0.668 µM)
- Activity (Haemophilus influenzae [5]): Active
- Activity (Haemophilus influenzae [6]): Active
- Activity (Haemophilus influenzae [7]): Active
- Activity (Haemophilus influenzae [8]): Active
- Activity (Haemophilus influenzae [9]): Active
- Activity (Haemophilus influenzae [10]): inactive
- Activity (Haemophilus influenzae [11]): inactive
- Activity (Haemophilus influenzae [12]): Active
- Activity (Haemophilus influenzae [13]): Active
- Activity (Haemophilus influenzae [14]): Active
- Activity (Haemophilus influenzae [15]): Active
- Activity (Haemophilus influenzae [16]): Active
- Activity (Haemophilus influenzae [17]): Active
- Activity (Haemophilus influenzae [18]): Active
- Activity (Haemophilus influenzae [19]): Active
- Activity (Haemophilus influenzae [20]): Active
- Activity (Haemophilus influenzae [21]): Active
- Activity (Haemophilus influenzae [22]): inactive
- Activity (Haemophilus influenzae [23]): inactive

Compound: GENTAMICIN
- Activity (Haemophilus influenzae [24]): 51 min
- Activity (Haemophilus influenzae [25]): Active
- MIC (Haemophilus influenzae [26]): 2 µg/mL
- Activity (Haemophilus influenzae [1]): Active
- Activity (Haemophilus influenzae [27]): Active
- Activity (Haemophilus influenzae [28]): Active
- Activity (Haemophilus influenzae [29]): Active
- Activity (Haemophilus influenzae [30]): inactive
- Activity (Haemophilus influenzae [31]): inactive
- Activity (Haemophilus influenzae [32]): inactive
- Activity (Haemophilus influenzae [33]): inactive
- Activity (Haemophilus influenzae [34]): Dose-dependent effect
